From ChEMBL document CHEMBL2311473, “Characterization of antimicrobial, cytotoxic, and antiendotoxin properties of short peptides with different hydrophobic amino acids at "a" and "d" positions of a heptad repeat sequence” (J Med Chem, 2013)
≈ marks a conversion by molar mass, not a printed value. Calls of active or inactive are those of the source. No cut-off for these calls is given here.

What was measured:
[1] = tested on: Trichophyton mentagrophytes; assay: Antifungal activity against Trichophyton mentagrophytes after 96 hrs by NCCLS microbroth dilution method; format: functional
Summary of the method: (§1)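 Microbroth dilution in MOPS-buffered RPMI 1640 following NCCLS guidelines. Inoculum 1−5 × 10^3 cells/mL, peptide range 50−0.36 (mass/mL). Plates held in a moist chamber at 35 °C and A492 read after 48 h (Candida spp.), 72 h (A. fumigatus, S. schenckii, C. neoformans) or 96 h (T. mentagrophytes). MIC taken as 90% growth inhibition versus growth control.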

RAW264.7 [2] = assay: Antiinflammatory activity in mouse RAW264.7 cells assessed as inhibition of LPS-induced TNFalpha secretion at 1.5 to 4.5 uM after 12 hrs by ELISA; format: functional, cell-based
Summary of the method: (§2)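 RAW 264.7 cells treated with LPS alone or LPS plus peptide. TNF-α and IL-6 measured by ELISA in culture supernatant and expressed as percentage inhibition of LPS-induced secretion. Mean of three independent experiments, SD shown.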

RAW264.7 [3] = assay: Antiinflammatory activity in mouse RAW264.7 cells assessed as downregulation of LPS-induced iNOS2 expression at 4.5 uM after 24 hrs by Western blotting analysis; format: functional, cell-based
Summary of the method: (§3)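 RAW 264.7 cells (~2 × 10^5) stimulated with LPS 1 μg/mL plus peptide 4.5 μM for 24 h. Cells washed in ice-cold PBS and lysed in Laemmli buffer. SDS-PAGE (8% gel iNOS-2, 12% TNF-α), nitrocellulose transfer, alkaline phosphatase secondary with NBT/BCIP. Band densities normalized to β-actin. LPS-only and untreated cells served as controls.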

Bacillus subtilis = assay: Antibacterial activity against Bacillus subtilis ATCC 6633 after 18 hrs by broth dilution method; format: functional; details: ATCC 6633, 18 h
Summary of the method: (§4)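 Bacteria grown aerobically at 37 °C in Mueller-Hinton broth to mid-log phase (OD600), diluted to ~10^6 cfu/mL, then mixed 1:1 with 2-fold serial peptide dilutions in water. Incubation ~18 h at 37 °C before MIC read-out (μM).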

Cryptococcus neoformans = assay: Antifungal activity against Cryptococcus neoformans after 72 hrs by NCCLS microbroth dilution method; format: functional; summary of the method: as §1
[4] = Induction of dissipation of diffusion potential in PE/PG lipid vesicles by fluorescence assay; format: physicochemical
Summary of the method: (§5)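 SUVs of PC/Chol (8:1 w/w) or PE/PG (7:3 w/w) treated with peptide. Dissipation of diffusion potential taken as percentage fluorescence recovery ~5 min after peptide addition, with valinomycin used for reference levels. Plotted against peptide/lipid molar ratio.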

Lipopolysaccharide (LPS) [5] = assay: Binding affinity to LPS assessed as inhibition of LPS-induced LAL enzyme activation at 18 uM after 30 mins by spectrophotometric analysis
Summary of the method: (§6)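 Chromogenic limulus amoebocyte lysate endotoxin kit. Peptide binding to LPS estimated from inhibition of LPS-induced LAL enzyme activation, i.e. reduced substrate colour, and reported as percentage LPS binding.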

Candida parapsilosis = assay: Antifungal activity against Candida parapsilosis ATCC 22019 after 48 hrs by NCCLS microbroth dilution method; format: functional; details: Lodderomyces parapsilosis, ATCC 22019, 48 h; summary of the method: as §1
[6] = Binding affinity to PE/PG lipid vesicles assessed as decrease in decrease in acrylamide-induced tryptophan fluorescence quenching at 1 uM; format: physicochemical
Summary of the method: (§7)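 Acrylamide quencher added in aliquots from 3.0 M stock to peptide with PC/Chol (8:1) or PE/PG (7:3) SUVs, peptide/lipid 1:100. Trp excited at 295 nm. Values corrected for dilution and vesicle-blank scatter, then fitted to Stern–Volmer F0/F = 1 + KSV[Q].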

Pseudomonas aeruginosa = assay: Antibacterial activity against Pseudomonas aeruginosa ATCC BAA-427 after 18 hrs by broth dilution method; format: functional; details: ATCC BAA-427, 18 h; summary of the method: as §4
Klebsiella pneumoniae = assay: Antibacterial activity against Klebsiella pneumoniae ATCC 27736 after 18 hrs by broth dilution method; format: functional; details: ATCC 27736, 18 h; summary of the method: as §4
[7] = Cytotoxicity against human RBC assessed as induction of membrane depolarization at up to 16 uM by DiSC3(5) staining-based fluorescence assay; format: cell-based; details: erythrocyte
Summary of the method: (§8)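 Membrane potential dye diS-C3-5 preincubated 1 h with hRBC or S. aureus suspensions; I0 is steady-state fluorescence after this incubation. Peptide then added at varying concentrations. Depolarization expressed as percentage fluorescence recovery (Ft) versus peptide concentration.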

[8] = Binding affinity to PE/PG lipid vesicles assessed as induction of large blue shift at 1 uM by fluorescence assay; format: physicochemical
Candida albicans = assay: Antifungal activity against Candida albicans after 48 hrs by NCCLS microbroth dilution method; format: functional; summary of the method: as §1
Lipopolysaccharide (LPS) [9] = assay: Binding affinity to LPS assessed as increase in helical structure at 36 uM by circular dichroism analysis
Summary of the method: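 CD spectra of peptides (36 μM) recorded alone and with LPS at 3.8 and 6.25 μM.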

Staphylococcus aureus [10] = assay: Antibacterial activity against Staphylococcus aureus ATCC 9144 after 18 hrs by broth dilution method; format: functional; details: ATCC 9144, 18 h; summary of the method: as §4
[11] = Binding affinity to PC/Chol lipid vesicles assessed as decrease in acrylamide-induced tryptophan fluorescence quenching at 1 uM; format: physicochemical; summary of the method: as §7
RAW264.7 [12] = assay: Antiinflammatory activity in mouse RAW264.7 cells assessed as inhibition of LPS-induced IL6 secretion at 1.5 to 4.5 uM after 12 hrs by ELISA; format: functional, cell-based; summary of the method: as §2
[13] = tested on: Staphylococcus epidermidis; assay: Antibacterial activity against Staphylococcus epidermidis NRRL B-4268 after 18 hrs by broth dilution method; format: functional; details: NRRL B-4268, 18 h; summary of the method: as §4
[14] = Drug uptake in human RBC assessed as membrane localization at 9 uM after 10 to 30 mins by confocal microscopic analysis; format: ADME; details: erythrocyte
Summary of the method: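 Fresh hRBCs (3% in PBS) incubated with NBD-labeled peptide (~9.0 μM) for 10–30 min at 37 °C. Washed, fixed in 2% paraformaldehyde 10 min, and imaged by confocal microscopy at constant photomultiplier setting.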

Sporothrix schenckii = assay: Antifungal activity against Sporothrix schenckii after 72 hrs by NCCLS microbroth dilution method; format: functional; summary of the method: as §1
[15] = Cytotoxicity against human RBC assessed as hemolysis at 60 uM; format: cell-based, Erythrocyte; details: red blood cells (RBC), read-out: Activity
Summary of the method: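 hRBCs in PBS exposed to peptide. Hemoglobin release read as supernatant absorbance at 540 nm. Hemolysis % = (Asample − Ablank)/(Atriton − Ablank) × 100, with PBS blank and 0.2% Triton X-100 (final) as 100% reference.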

[16] = Induction of dissipation of diffusion potential in PC/Chol lipid vesicles by fluorescence assay; format: physicochemical; summary of the method: as §5
Staphylococcus aureus [17] = assay: Bactericidal activity against Staphylococcus aureus ATCC 9144 assessed as induction of membrane depolarization at up to 7 uM by DiSC3(5) staining-based fluorescence assay; format: functional, organism-based; summary of the method: as §8
Escherichia coli [18] = assay: Drug uptake in Escherichia coli ATCC 10536 assessed as membrane localization at 3 uM after 30 mins by confocal microscopic analysis; format: ADME, organism-based; details: in vivo, 0.5 h
Summary of the method: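 E. coli (~10^6 CFU/mL) in LB incubated with fluorescent-labeled peptide (~3.0 μM) for half an hour. Cells centrifuged, washed and imaged by confocal microscopy (DIC and fluorescence).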

Aspergillus fumigatus = assay: Antifungal activity against Aspergillus fumigatus after 72 hrs by NCCLS microbroth dilution method; format: functional; summary of the method: as §1
Escherichia coli [19] = assay: Bactericidal activity against Escherichia coli ATCC 10536 assessed as induction of membrane damage at 5 uM after 30 mins by propidium iodide staining-based flow cytometric analysis; format: functional, organism-based
Summary of the method: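 Mid-log E. coli incubated with peptide (~5.0 μM) 30 min at 37 °C with shaking. Cells washed twice in PBS, stained with propidium iodide 30 min at 4 °C, washed and resuspended. 10000 events per sample by flow cytometry, compared with peptide-free control.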

[20] = Binding affinity to PE/PG lipid vesicles assessed as increase in helical structure at 36 uM by circular dichroism analysis; format: physicochemical
Summary of the method: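 Peptides (~36 μM) with ~500 μM PC/Chol (8:1 w/w) or PE/PG (7:3 w/w) vesicles. CD spectra 250–190 nm at ~30 °C in 0.2 cm cuvette; 4–6 scans averaged at 20 nm/min, 0.5 nm interval.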

Escherichia coli [21] = assay: Antibacterial activity against Escherichia coli ATCC 10536 after 18 hrs by broth dilution method; format: functional; details: ATCC 10536, 18 h; summary of the method: as §4
Lipopolysaccharide (LPS) [22] = assay: Binding affinity to LPS assessed as inhibition of LPS-induced LAL enzyme activation at 4.5 uM after 30 mins by spectrophotometric analysis; summary of the method: as §6
RAW264.7 [23] = assay: Antiinflammatory activity in mouse RAW264.7 cells assessed as downregulation of LPS-induced TNFalpha expression at 4.5 uM after 24 hrs by Western blotting analysis; format: functional, cell-based; summary of the method: as §3
NIH3T3 = assay: Cytotoxicity against mouse 3T3 cells assessed as cell viability up to 25 uM by MTT assay; format: cell-based
Summary of the method: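 Murine 3T3 fibroblasts, grown in DMEM/IMDM with 10% FCS at 37 °C, 5% CO2, seeded at 10000 cells/well. Viability after peptide exposure measured by MTT (mitochondrial dehydrogenase) across a dose range.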

[24] = Binding affinity to PC/Chol lipid vesicles assessed as induction of large blue shift at 1 uM by fluorescence assay; format: physicochemical
RAW264.7 [25] = assay: Antiinflammatory activity in mouse RAW264.7 cells assessed as inhibition of LPS-induced NO production at 6 uM by Griess method; format: functional; design: scale not given: the % may be the effect or the level left
Summary of the method: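 RAW 264.7 cells plated at 5 × 10^5/well and exposed to LPS (E. coli 0111:B4, 1 μg/mL) together with peptide at varying doses. Cells with and without LPS served as maximum and basal NO controls. Nitrite in the supernatant measured by Griess reagent at 548 nm against a sodium nitrite standard curve, and percent inhibition of NO calculated.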

[26] = Cytotoxicity against human RBC assessed as induction of membrane damage at 25 uM after 5 mins by annexin V-FITC staining-based FACS flow cytometric analysis; format: cell-based; details: erythrocyte
Summary of the method: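 hRBCs (~3.0 × 10^7 cells/mL) treated with peptide (~25.0 μM) for 5 min at room temperature. Stained with FITC-annexin V and analysed by flow cytometry, 10000 events, compared with untreated control.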

Lipopolysaccharide (LPS) [27] = assay: Binding affinity to FITC-tagged LPS assessed as induction of disintegration up to 40 uM by […]; details: in the assay text read “fluorescence dequenching” for “circular dichroism”
Summary of the method: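 FITC-LPS (0.5 μg/mL) titrated with increasing peptide concentrations. Disaggregation read as dequenching, i.e. rise in FITC fluorescence, monitored after each addition until emission reached equilibrium.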

Lipopolysaccharide (LPS) [28] = assay: Binding affinity to LPS assessed as inhibition of LPS-induced LAL enzyme activation at 9 uM after 30 mins by spectrophotometric analysis; summary of the method: as §6
Staphylococcus aureus [29] = assay: Antibacterial activity against methicillin-resistant Staphylococcus aureus after 18 hrs by broth dilution method; format: functional; summary of the method: as §4

For `CC(C)[C@H](N)C(=O)O` [VALINE], the MIC [1] was 6 µM (≈ 0.703 µg/mL), the inhibition (RAW264.7 [2]) was “Active” and the Activity (RAW264.7 [3]) was “Active”. The MIC (Bacillus subtilis) was 6.8 µM (≈ 0.797 µg/mL), the MIC (Cryptococcus neoformans) was 8.4 µM (≈ 0.984 µg/mL) and the Activity [4] was “Active”. For the same molecule, the inhibition (Lipopolysaccharide (LPS) [5]) was 29%, the MIC (Candida parapsilosis) was 1.5 µM (≈ 0.176 µg/mL) and the Activity [6] was “Active”. For the same molecule, the MIC (Pseudomonas aeruginosa) was 3.2 µM (≈ 0.375 µg/mL), the MIC (Klebsiella pneumoniae) was 3.2 µM (≈ 0.375 µg/mL) and the Activity [7] was “Non-toxic”. For the same molecule, the Activity [8] was “Active”, the MIC (Candida albicans) was 9.6 µM (≈ 1.12 µg/mL) and the Activity (Lipopolysaccharide (LPS) [9]) was “Active”. For the same molecule, the MIC (Staphylococcus aureus [10]) was 5.1 µM (≈ 0.597 µg/mL), the Activity [11] was “Not Active” and the inhibition (RAW264.7 [12]) was “Active”. For the same molecule, the MIC [13] was 6 µM (≈ 0.703 µg/mL), the Drug uptake [14] was “Active” and the MIC (Sporothrix schenckii) was 6 µM (≈ 0.703 µg/mL). For the same molecule, the hemolysis at 60 µM [15] was 10%, the Activity [16] was “Active” and the Activity (Staphylococcus aureus [17]) was “Active”. The Drug uptake (Escherichia coli [18]) was “Active”, the MIC (Aspergillus fumigatus) was 8.4 µM (≈ 0.984 µg/mL) and the Activity (Escherichia coli [19]) was “Active”. The Activity [20] was “Active”, the MIC (Escherichia coli [21]) was 3 µM (≈ 0.351 µg/mL) and the inhibition (Lipopolysaccharide (LPS) [22]) was 8%. For the same molecule, the Activity (RAW264.7 [23]) was “Active”, the Activity (NIH3T3) was “Toxic” and the Activity [24] was “Not Active”. The Activity (RAW264.7 [25]) was 50%, the Activity [26] was “Non-toxic” and the Activity (Lipopolysaccharide (LPS) [27]) was “Active”. It also gave an inhibition (Lipopolysaccharide (LPS) [28]) of 22% and an MIC (Staphylococcus aureus [29]) of 12.5 µM (≈ 1.46 µg/mL).
